# Tb MetRS inh: T. brucei MetRS inhibitors, primary screen, biochemical, luminescence; purified T. brucei MetRS, ATP depletion, Kinase-Glo luminescence; methionyl-tRNA synthetase (Trypanosoma brucei brucei); inhibition, % at 11.9 µM; 360,000 compounds, 0.4% hits;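 active = inhibition above a per-plate cutoff of the control wells' mean inhibition plus 3 SD, cut at about 5.5% in these data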;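 note: 0% = DMSO wells median and 100% = median of wells with control inhibitor compound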
#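 Measured by: Kinase-Glo luciferase luminescence reporting remaining unconsumed ATP. Material: purified T. brucei MetRS enzyme. Doses: 11.9 µM compound single dose, 0.9% DMSO. Medium: HEPES buffer containing pyrophosphatase, BSA, spermine, DTT. Times: 15 min preincubation, 2 h reaction, all 25 °C. Reagent: methionine, ATP and bulk E. coli tRNA.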
# AHR activator: AHR activators, primary screen, cell-based, luminescence, luciferase reporter, human. Aryl hydrocarbon receptor (Homo sapiens), P35869. 320,000 compounds, 2.5% hits. activation, % at 5 µM. AHR-responsive luciferase reporter cells; in the data active = activation above about 47%;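 note: 0% = vehicle wells and 100% = reference agonist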
# Target sequence (P35869 whole entry, looked up): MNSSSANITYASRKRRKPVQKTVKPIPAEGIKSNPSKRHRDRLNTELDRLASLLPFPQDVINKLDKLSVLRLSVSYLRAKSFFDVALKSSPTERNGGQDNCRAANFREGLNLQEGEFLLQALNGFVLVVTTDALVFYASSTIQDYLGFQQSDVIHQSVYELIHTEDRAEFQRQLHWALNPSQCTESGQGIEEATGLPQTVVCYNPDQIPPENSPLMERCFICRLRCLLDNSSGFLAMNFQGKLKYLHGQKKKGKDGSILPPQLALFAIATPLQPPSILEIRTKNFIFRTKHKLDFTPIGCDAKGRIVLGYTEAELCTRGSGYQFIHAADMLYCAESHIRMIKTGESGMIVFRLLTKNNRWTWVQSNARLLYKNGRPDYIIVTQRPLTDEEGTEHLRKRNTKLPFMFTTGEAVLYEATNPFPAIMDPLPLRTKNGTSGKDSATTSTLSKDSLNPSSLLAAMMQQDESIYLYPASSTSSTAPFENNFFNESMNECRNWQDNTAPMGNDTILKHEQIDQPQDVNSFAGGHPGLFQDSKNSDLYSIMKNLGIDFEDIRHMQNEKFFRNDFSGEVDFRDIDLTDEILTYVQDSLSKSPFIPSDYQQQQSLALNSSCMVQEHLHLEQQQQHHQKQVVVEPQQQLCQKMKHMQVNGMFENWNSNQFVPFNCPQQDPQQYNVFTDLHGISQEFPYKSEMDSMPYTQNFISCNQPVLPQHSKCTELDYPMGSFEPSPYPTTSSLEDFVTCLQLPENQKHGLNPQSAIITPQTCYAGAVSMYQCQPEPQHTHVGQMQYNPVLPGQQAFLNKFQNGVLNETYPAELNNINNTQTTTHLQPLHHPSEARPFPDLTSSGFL
# TAG inh: inhibitors of triacylglycerol accumulation, primary screen, cell-based, uHTS, fluorescence, H9c2; inhibition, % at 12.5 µM; 230,000 compounds, 0.66% hits; H9c2 cells, Nile Red lipid (TAG) fluorescence; cells loaded with 200 µM oleic acid;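 active = pattern-corrected inhibition of lipid staining of at least 50% with the nuclear-stain viability signal not falling by more than 50%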;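 note: 0% = DMSO wells and 100% = triacsin C control wells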
# Efflux pump inh: inhibitors of Candida efflux pumps in yeast, primary screen, S. cerevisiae, Nile Red, multiplex. S. cerevisiae Candida pump triplex. inhibition, % at 10 µM. 330,000 compounds, 0.44% hits;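 active = plate passing quality check with inhibition over a set limit, or well fluorescence over plate mean plus 4 SD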;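 note: Nile Red retained in pooled yeast measured as flow cytometry median fluorescence; 0% = buffer negative control and 100% = Enniatin B positive control; higher means more Nile Red kept so more efflux inhibition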
# SMARCA2 act: SMARCA2 (BRM) function activators, primary screen, cell-based, luminescence, high throughput; MG213 cells, MMTV-luciferase reporter, dexamethasone, overnight; activation, % at 9.1 µM; 370,000 compounds, 1% hits; AID 652017, 2013; in the data active = activation above about 7.8%;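 note: 0% = vehicle wells and 100% = reference activator wells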
# Yeast cmpd fluor: compound fluorescence in yeast efflux pump counter-screen; shares compounds with Efflux pump inh; S. cerevisiae AD/pABC3, flow cytometry; fluorescence ratio to DMSO, % at 10 µM; 1,700 compounds, 4% hits; AID 588517;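 active = fluorescence ratio to DMSO above its plate's cutoff, the plate mean ratio plus 5 SD, cut at about 210% in these data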;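 note: unstained yeast with no Nile Red so the signal is compound autofluorescence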
# Mdr1 pump inh: inhibitors of Candida albicans Mdr1 efflux, confirmation, flow cytometry, singleplex, Cherry Pick1 set | shares compounds with Efflux pump inh | S. cerevisiae AD/CaMDR1, Nile Red efflux | inhibition, % at 10 µM | 1,700 compounds, 1% hits; in the data active = inhibition above about 26%;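 note: 0% = DMSO vehicle and 100% = reference inhibitor; higher means more Nile Red retained so more efflux inhibition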
# Cdr2 pump inh: inhibitors of Candida albicans Cdr2 efflux pump, confirmation, S. cerevisiae AD/CaCDR2, flow cytometry, cherry pick 1, singleplex; shares compounds with Efflux pump inh; AID 588520, 2011; Nile Red retention ratio vs DMSO, % at 10 µM; Nile Red retention; 1,700 compounds, 4% hits; in the data active = Nile Red retention ratio vs DMSO above about 190%;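 note: higher ratio means more blocking of Cdr2 efflux of the dye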
# Cdr1 pump inh: inhibitors of Candida albicans Cdr1 efflux pump, confirmation, S. cerevisiae AD/CaCDR1, flow cytometry, cherry pick 1, singleplex; shares compounds with Efflux pump inh; Nile Red efflux; inhibition, % at 10 µM; 1,700 compounds, 1% hits; AID 588522, 2011;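 active = inhibition above the screen-wide mean plus twice its standard deviation, cut at about 32% in these data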
# * hit, by the source's call; · = not tested or not shown; + = active, no number. Compounds with a hit are over-represented: about 4.1% of the library has one in this group of screens.
SMILES,Tb MetRS inh,AHR activator,TAG inh,Efflux pump inh,SMARCA2 act,Yeast cmpd fluor,Mdr1 pump inh,Cdr2 pump inh,Cdr1 pump inh
CCOc1ccc(-c2cc(C(=O)N3CCN(C)CC3)c3ccccc3n2)cc1,-0.2,16.5,·,0.0,1.3,99.0,-0.2,105.1,-0.1
COC(=O)C1CCCN(C(=O)C2CCN(S(=O)(=O)c3ccccc3[N+](=O)[O-])CC2)C1 (stereo unspecified),·,·,·,·,-3.1,·,·,·,·
Cc1cc(O)c(N)c(C)c1Cl,-0.4,12.9,5.2,0.8*,-3.1,110.0,0.0,91.9,0.0
CN1C(=O)C[C@@](C#N)(C(=O)N2CCCC2)[C@H]1c1ccccc1,·,·,·,·,-1.2,·,·,·,·
O=C1C=C(c2ccc(-c3ccccc3)c(F)c2)C[C@@H](c2ccc3c(c2)OCO3)C1,-0.1,3.3,5.5,-0.3,0.2,·,·,·,·
CC(=O)Nc1ccc(S(=O)(=O)N2CCN=C2SCc2ccc(F)cc2)cc1,0.2,4.1,·,1.4*,-1.4,88.7,-0.1,91.1,-0.2
CCOC(=O)N1CCN(C(=S)NC(=O)c2cccc(OC)c2)CC1,-0.9,-0.5,1.1,0.2,2.6,·,·,·,·
COc1ccc2sc(-c3ccccc3OC)c(-c3ccc(OCCN(C)C)cc3)c2c1,-1.9,·,7.6,196.1*,-4.7,124.4,1.9,+,1.3
CC(C)C(=O)Oc1ccc(CO)cc1[C@H](CCN(C(C)C)C(C)C)c1ccccc1,·,·,·,·,-2.2,·,·,·,·
N#C/C(=C\c1ccc2c(c1)OCO2)C(=O)NCc1ccco1,-0.1,4.6,-18.4,-0.1,-0.1,·,·,·,·
OCc1ccccc1OCCOc1ccc(Cl)c2cccnc12,-0.7,9.8,·,0.0,2.7,·,·,·,·
CCSc1cc(N2CCCC2)nc(-c2ccccc2Cl)n1,1.1,1.2,·,0.0,-2.6,106.2,-0.2,95.6,-0.1
O=C(NN=Cc1ccc2c(c1)OCO2)c1ccncc1,-0.3,·,-29.3,·,1.8,·,·,·,·
COc1cc(C2C(C#N)=C(N)Oc3c2ccc2ccccc32)ccc1OCC(=O)Nc1ccccc1C (stereo unspecified),-0.2,2.1,·,0.2,-0.3,·,·,·,·
Cc1ccc2cc(/C=N/NC(=O)c3ccc(F)cc3)c(Cl)nc2c1,-0.4,11.9,-2.3,-0.1,-2.7,·,·,·,·
CCOc1ccc(C(C(=O)NCC2CCCO2)N(C(=O)c2snc(C(N)=O)c2N)c2ccc(F)cc2)cc1 (stereo unspecified),-0.2,0.9,·,0.1,-1.7,·,·,·,·
O=C(Nc1ccc2c(c1)OCO2)OC1CC2CC1[C@H]1CCCCN1[C@H]2Cc1ccccc1 (stereo partly specified),·,·,·,·,-2.3,·,·,·,·
O=S1(=O)C=CCN1Cc1cn(Cc2ccc(C(F)(F)F)cc2)nn1,·,·,·,·,-3.5,·,·,·,·
Cc1cccc(NC(=O)c2cccc(NC(=O)c3ccccc3)c2)n1,-1.8,33.7,-3.8,0.0,2.4,·,·,·,·
Cc1cc(C)c2cccc(N)c2n1,0.2,7.6,·,0.1,1.6,·,·,·,·
O=C(COC(=O)c1ccccn1)c1ccc(Br)cc1,-0.4,-0.4,7.1,1.3*,-1.2,99.8,-0.1,91.4,-0.1
COC(=O)[C@]12C[C@H](CC(=O)NCc3ccc(OC)c(OC)c3)C(=O)N(Cc3ccc(Cl)cc3Cl)C1=C[C@H](C1CCCC1)O[C@@H]2C,·,·,·,·,-2.2,·,·,·,·
COc1ccc(NC(=O)COc2nsnc2N2CCCCC2)cc1,-0.4,5.2,·,9.0*,-0.8,106.7,0.1,112.4,0.3
O=C(/C=C/Nc1ccc(F)cc1F)c1ccco1,-0.7,40.9,2.4,0.0,6.9,·,·,·,·
O=C(CSc1nnc(Cc2cccs2)n1Cc1ccco1)Nc1ccc(Br)cc1,-0.1,1.4,-0.7,-0.2,-1.5,76.0,-0.1,99.3,0.0
SMILES,Tb MetRS inh,AHR activator,TAG inh,Efflux pump inh,SMARCA2 act,Yeast cmpd fluor,Mdr1 pump inh,Cdr2 pump inh,Cdr1 pump inh
COC(=O)[C@]12C[C@H](CC(=O)NCC34CC5CC(CC(C5)C3)C4)C(=O)N(Cc3ccco3)C1=C[C@H](C(C)C)O[C@@H]2C1CC1,·,·,·,·,-3.1,·,·,·,·
CC1CCCCC12NC(=O)N(CC(=O)NC1CCCc3ccccc31)C2=O (stereo unspecified),0.7,6.9,·,0.9*,-1.6,98.6,0.0,101.5,0.0
CC(C)C(=O)N1CCC2(CC1)Oc1ccc(F)cc1C(=O)C21CC(c2ccc(Cl)cc2)=NO1 (stereo unspecified),0.0,-1.9,0.9,36.0*,0.0,99.0,1.9,113.8,0.3
CCCSc1nnc(-c2ccco2)n1C,·,·,·,·,-1.6,·,·,·,·
C=CCN1[C@H](CO)[C@H](c2ccc(C#CC3(O)CCCC3)cc2)[C@@H]1C#N,·,·,·,·,-3.8,·,·,·,·
CN(C(=O)c1ccc(NC(=O)c2ccco2)cc1)c1ccccc1,-1.2,0.6,0.8,0.2,1.4,103.4,-0.2,93.0,0.2
Cc1[nH]n(-c2ccccc2)c(=O)c1N=Nc1ccccc1O,-0.1,·,·,·,-3.5,·,·,·,·
O=C1CC(c2ccco2)Sc2ccccc2N1 (stereo unspecified),-0.8,30.8,·,0.3,-3.4,100.0,-0.2,112.4,0.1
C[C@@H]1OC(C2CCCCC2)N(C)[C@H]2C[C@H]3c4[nH]c5c(-c6ccc7c(c6)OCO7)cccc5c4CCN3C[C@@H]12 (stereo partly specified),·,·,·,·,-5.3,·,·,·,·
CCOc1ccc(C2CC=C(C(=O)O)CN2S(=O)(=O)c2ccc(C)cc2)cc1 (stereo unspecified),·,·,·,·,1.4,·,·,·,·
CCCSc1cc(N2CCCC2)nc(-c2ccccc2)n1,0.5,-0.6,·,-0.1,-1.4,+,0.5,127.0,0.0
C#CCNC(=O)C[C@H]1C(=O)N(CCCOC)C2=CCCC[C@@]21C(=O)OCC,·,·,·,·,1.8,·,·,·,·
COc1cc(OC)c(-c2noc(C(=O)OC(C)(C)C)c2C(=O)OC(C)(C)C)c(OC)c1,0.0,0.4,·,1.2*,1.1,97.2,0.1,93.2,-0.1
